Compound activity deposited in PubChem by several laboratories.
Compounds with a hit are over-represented: about 9.6% of the library has one in this group of screens.
TNAP act hiacc – activators of human TNAP at high phosphate acceptor concentration | P05186 | purified TNAP, CDP-star luminescence, 1 M DEA, 30 min; hits give high values; 0 = EDTA background, 1 = DMSO-only activity | activation factor at 20 µM | 200,000 tested, under 10 active;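 active = activation factor at least 2 at 20 µM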
Target sequence (P05186 whole entry, looked up): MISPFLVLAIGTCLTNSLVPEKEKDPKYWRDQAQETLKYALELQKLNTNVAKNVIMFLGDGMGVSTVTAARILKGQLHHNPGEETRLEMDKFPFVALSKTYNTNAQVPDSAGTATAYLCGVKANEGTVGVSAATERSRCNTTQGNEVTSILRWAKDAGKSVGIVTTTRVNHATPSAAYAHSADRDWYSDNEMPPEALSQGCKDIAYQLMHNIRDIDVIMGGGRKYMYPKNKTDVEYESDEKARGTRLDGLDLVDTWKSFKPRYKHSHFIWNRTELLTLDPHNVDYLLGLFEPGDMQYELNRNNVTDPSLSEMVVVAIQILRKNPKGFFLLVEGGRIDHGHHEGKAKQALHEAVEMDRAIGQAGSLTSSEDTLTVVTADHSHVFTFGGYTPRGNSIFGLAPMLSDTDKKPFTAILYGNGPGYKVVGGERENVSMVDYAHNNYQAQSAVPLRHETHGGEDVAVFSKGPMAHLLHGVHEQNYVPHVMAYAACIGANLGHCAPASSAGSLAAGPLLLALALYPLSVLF
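Control set: EDTA negative control, DMSO positive control / Assay system: human TNAP / Quantity: TNAP 1/800 final / Evaluation: TNAP activation factor scaled between EDTA and DMSO control wells / Measured by: luminescent substrate turnover signal / Compound dosing: one dose, 20 µM / Times: 30 min enzyme reaction at room temperature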
Lmaj promast – reduces viability of Leishmania major promastigotes; resazurin fluorescence viability; inhibition, % at 10 µM; 200,000 compounds, 9% hits; in the data active = inhibition above about 50%;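 note: promastigotes grown with compound for 44 hours at 28 °C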
PTEN del growth – PTEN-deleted cell growth suppression; HCT116 PTEN-null viability, CellTiter-Glo, 60 h; hits give low values; viability, % at 10 µM; 140,000 compounds, 1.2% hits; AID 827;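 active = viability at or below a set limit, 4 SD under the median of all tested compounds, cut at about 3.7% in these data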;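 note: PTEN knockout HCT116 line with beta catenin targeted HCT116 as companion control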
bCat KO growth – beta-catenin-lacking colon tumor cell growth suppression | HCT116 beta-catenin knockout viability, CellTiter-Glo, 60 h; hits give low values | viability, % at 10 µM | 140,000 compounds, 1.5% hits | AID 818;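 active = viability at or under a set limit, the compound median less 4 SD, cut at about 6% in these data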
TNAP inh noacc – TNAP (human) inhibition, acceptor-free conditions | P05186 | purified TNAP, CDP-star luminescence, 30 min | inhibition, % at 20 µM | 200,000 compounds, 0.26% hits;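 active = tissue-nonspecific alkaline phosphatase inhibition above about 50% at 20 µM in the single-dose screen, limit read from the data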
TNAP inh hi DEA – TNAP (human) inhibition, high acceptor; 200,000 compounds, 0.03% hits; inhibition, % at 20 µM; purified TNAP, CDP-star luminescence, 1 M DEA; AID 1135;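 active = over 50% inhibition of tissue-nonspecific alkaline phosphatase at 20 µM in the single-dose screen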
Hits are given with their value; – = inactive; · = no result given.

SMILES | TNAP act hiacc | Lmaj promast | PTEN del growth | bCat KO growth | TNAP inh noacc | TNAP inh hi DEA
COc1ccc(F)cc1S(=O)(=O)N1CCN(Cc2ccc3c(c2)OCO3)CC1 | – | – | – | – | – | –
CCOC(=O)C1=NOC(C(=O)NN(C)c2ncc(C(F)(F)F)cc2Cl)C1 (stereo unspecified) | – | – | · | · | – | –
O=C(Nc1cc(Sc2nc3ccccc3s2)cc([N+](=O)[O-])c1)c1ccccc1 | – | 100 | – | – | – | –
O=C(NC(=S)NC(c1ccccc1)c1ccncc1)c1ccccc1 (stereo unspecified) | – | – | – | – | – | –
CCN(CC)C(=S)Nc1ccc([N+](=O)[O-])cc1 | – | 59 | – | – | – | –
CN(c1ccc(OCc2nnc(-c3ccccc3)o2)cc1)S(=O)(=O)c1ccccc1 | – | 54 | – | – | – | –
CC1=C(C(=O)N2CCOCC2)C(c2cc(C)ccc2C)NC(=S)N1 (stereo unspecified) | – | – | · | · | – | –
O=C(Nc1ccc(Cc2ccncc2)cc1)C1CCC(N2C(=O)C3C4C=CC(C4)C3C2=O)CC1 (stereo unspecified) | – | 62 | – | – | – | –
O=C(NCCCN1CCOCC1)C(=O)NCc1ccccc1Cl | – | – | · | · | – | –
COc1ccc(/C=C2\SC(=O)N=C2N)cc1OC | – | 53 | – | – | – | –
CCCN1CCC(=NNc2ccc(S(=O)(=O)N3CCOCC3)cc2[N+](=O)[O-])CC1 | – | 100 | – | – | – | –
O=C(COc1ccc(Cl)cc1)NCc1nnc(SCC(=O)N2CCCC2)o1 | – | – | · | · | – | –
COc1ccc(C(O)c2nccc3cc(OC)c(OC)cc23)cc1OC (stereo unspecified) | – | – | · | · | – | –
CCC(=O)NC(Nc1sc2c(c1C(=O)OC)CCC2)C(Cl)(Cl)Cl (stereo unspecified) | – | 73 | – | – | – | –
C=CCNC(=O)/C(C#N)=C/c1ccc(SC)cc1 | – | – | · | · | – | –
c1ccc(COc2ccc(OCCN3CCCCC3)cc2)cc1 | – | 100 | – | – | – | –
O=C(Cn1nnc(-c2ccccc2Cl)n1)N/N=C/c1ccc(-c2cccc(Cl)c2)o1 | – | – | – | – | – | –
CCOc1cc(CNCc2ccccn2)cc(Cl)c1OCC | – | – | · | · | – | –
COC1=C(Nc2ccc(O)cc2)C(=O)c2ccccc2C1=O | – | 53 | – | – | – | –
COc1ccc(N2CCN(C(CNC(=O)C(=O)NCCc3c[nH]c4ccccc34)c3ccco3)CC2)cc1 (stereo unspecified) | – | 65 | – | – | – | –
CN1CCc2c(C#N)c(N3CCCCC3)nc(NCc3ccccc3)c2C1 | – | 78 | 1.4 | 1.0 | – | –
CCC(C)/C=C/C1=CC2=C(Cl)C(=O)C3(C)OC(=O)C(C(=O)C(C)C(C)O)C3C2=CO1 (stereo unspecified) | – | – | · | · | – | –
Cc1ccc(C2NC(=O)CCC2[N+](=O)[O-])cc1 (stereo unspecified) | – | – | · | · | – | –
COCCN(C(=S)Nc1cc(C)ccc1C)C(C)c1cccnc1 (stereo unspecified) | – | 95 | – | – | – | –
O=C(c1ccc(S(=O)(=O)Cc2ccccc2F)c([N+](=O)[O-])c1)N1CCCCCC1 | – | – | · | · | – | –
SMILES | TNAP act hiacc | Lmaj promast | PTEN del growth | bCat KO growth | TNAP inh noacc | TNAP inh hi DEA
COc1ccccc1N1CCN(C(=O)c2ccc(S(=O)(=O)N3CCCC3)cc2)CC1 | – | 62.6 | – | – | – | –
Cc1csc(NC(=O)CSc2nnc(NC(=O)COc3ccc(Cl)cc3)s2)n1 | – | – | – | – | – | –
CCCC(=O)NC(NC(=S)Nc1ccc(N=Nc2ccccc2)cc1)C(Cl)(Cl)Cl (stereo unspecified) | – | 57 | – | – | – | –
O=C(NC(=S)NCC1CCCO1)c1ccc([N+](=O)[O-])cc1 (stereo unspecified) | – | 51.6 | – | – | – | –
COc1ccc(Cn2nnnc2C(c2ccccc2)N2CCN(C3CCCC3)CC2)cc1 (stereo unspecified) | – | – | – | – | – | –
CCS(=O)(=O)CCSc1nc2ccccc2o1 | – | – | – | – | – | –
Cc1nc2nc(N)nn2c(C)c1C/C=C/c1ccccc1 | – | – | · | · | – | –
COc1ccc(-c2nnc(NC(=O)c3ccc(F)cc3)o2)cc1 | – | 98 | – | – | – | –
O=C(CNC(=O)c1ccc(S(=O)(=O)N2CCCC2)cc1)N/N=C/c1ccc(Cl)cc1Cl | – | 69 | – | – | – | –
O=C(CN1CCCC1)N/N=C/c1ccc(-c2cccc(Cl)c2)o1 | – | 100 | – | – | – | –
CCCCCCCCCCn1c2c(c(=N)c3c1CCC3)CCC2 | – | 100 | 0.9 | 1.6 | – | –
S=C(NNc1ccc2ccccc2c1)NC1CCCCC1 | – | – | – | – | – | –
O=C(Nc1c2c(nc3ccccc13)CCCC2)c1ccccc1Cl | – | – | – | – | – | –
O=C(NCCc1ccccn1)C(F)(F)C(F)(F)C(F)(F)C(F)(F)C(F)(F)C(F)(F)C(F)(F)C(F)F | – | – | – | – | – | –
COc1ccc(NS(=O)(=O)c2ccc(S(=O)(=O)N3CCOCC3)cc2)cc1 | – | – | · | · | – | –
CC(C)Oc1ccc(C(=O)Nc2ccc(N3CCCCC3)cc2)cc1 | – | 51 | – | – | – | –
COc1ccc(-c2n[nH]c(=S)n2-c2ccc3c(c2)OCCO3)cc1OC | – | 88 | · | · | – | –
COC(=O)c1ccc(COC(=O)C(CCS(C)(=O)=O)N2C(=O)c3ccccc3C2=O)cc1 (stereo unspecified) | – | – | – | – | – | –
COCCN(C(=O)CSc1nnc(-c2ccccc2F)n1C)c1c(N)n(Cc2ccccc2)c(=O)[nH]c1=O | – | – | · | · | – | –
O=C(CSc1nc2c(cnn2-c2ccc(F)cc2)c(=O)[nH]1)N1N=C(c2cccs2)CC1c1ccc(F)cc1 (stereo unspecified) | – | 51 | – | – | – | –
O=[N+]([O-])c1ccc(C2CCCC/C2=N/OCc2ccc(F)cc2)c([N+](=O)[O-])c1 (stereo unspecified) | – | 54 | – | – | – | –
CCOC(=O)C1CCN(Cc2cnc(Oc3ccc(C(C)(C)C)cc3)s2)CC1 | – | 91 | – | – | – | –
CC1CCN(S(=O)(=O)c2ccc(NC(=O)CN3CCOCC3)cc2)CC1 | – | – | – | – | – | –
O=C(Cc1ccc(S(=O)(=O)N2CCCCC2)s1)Nc1cccc2ccccc12 | – | – | – | – | – | –
CC(C)CNC(=S)NC1CCCC1 | – | – | – | – | – | –
